From ChEMBL document CHEMBL2412956, “Synthesis and biological activity evaluation of 5-pyrazoline substituted 4-thiazolidinones” (Eur J Med Chem, 2013)

How the values were obtained:
Assay type in all cases: functional
KM12 [1] = test: Cytotoxicity against human KM12 cells after 48 hrs by SRB assay; conditions: KM12, 48 h
In short: (§1)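 This was the NCI 60-cell-line five-dose screen, using 10-fold dilutions from 100 to 0.01 μM and continuous 48-h exposure. Growth was read by sulforhodamine B protein staining relative to time-zero and untreated controls. […] Where an endpoint was not reached, the value was given as beyond the range tested.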

HCT-116 = test: Cytotoxicity against human HCT116 cells after 48 hrs by SRB assay; conditions: HCT-116, 48 h; in short: as §1
NCI-H460 = test: Cytotoxicity against human NCI-H460 cells after 48 hrs by SRB assay; conditions: NCI-H460, 48 h; in short: as §1
HOP-62 = test: Cytotoxicity against human HOP62 cells after 48 hrs by SRB assay; conditions: HOP-62, 48 h; in short: as §1
K562 [2] = test: Cytotoxicity against human K562 cells after 48 hrs by SRB assay; conditions: K562, 48 h; in short: as §1
HL-60(TB) [3] = test: Cytotoxicity against human HL-60(TB) cells after 48 hrs by SRB assay; conditions: HL-60, 48 h; in short: as §1
SR = test: Cytotoxicity against human SR cells after 48 hrs by SRB assay
In short: (§2)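 NCI 60-cell-line panel, five 10-fold concentrations from 100 μM to 0.01 μM (10⁻⁴ to 10⁻⁸ M) with 48-h continuous exposure. Growth was read by SRB protein staining against time-zero and untreated controls. […] Values beyond the tested range are expressed as greater or less than the limit.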

RPMI-8226 = test: Cytotoxicity against human RPMI8226 cells after 48 hrs by SRB assay; conditions: RPMI-8226, 48 h; in short: as §1
CCRF-CEM [4] = test: Cytotoxicity against human CCRF-CEM cells after 48 hrs by SRB assay; in short: as §1
T47D = test: Cytotoxicity against human T47D cells assessed as cell growth at 10 uM after 48 hrs by SRB assay relative to control; conditions: read-out: Activity
In short: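 Single-dose NCI screen: compound at 10⁻⁵ M added to tumor cell cultures and incubated for 48 h. The SRB protein-binding dye end point was read spectrophotometrically. Results are percent growth of treated cells relative to untreated controls.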

MCF7 = test: Cytotoxicity against human MCF7 cells assessed as cell growth at 10 uM after 48 hrs by SRB assay relative to control; conditions: MCF7, 48 h, read-out: Activity
In short: (§3)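 This was the NCI primary screen, with compound added once at 10⁻⁵ M and cultures incubated for 48 h. The endpoint was sulforhodamine B protein staining. Results are expressed as percent growth of treated cells relative to untreated control cells.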

RXF 393 = test: Cytotoxicity against human RXF393 cells assessed as cell growth at 10 uM after 48 hrs by SRB assay relative to control; conditions: RXF 393, 48 h, read-out: Activity; in short: as §3
PC-3 [5] = test: Cytotoxicity against human PC3 cells assessed as cell growth at 10 uM after 48 hrs by SRB assay relative to control; conditions: PC-3, 48 h, read-out: Activity; in short: as §3
OVCAR-3 [6] = test: Cytotoxicity against human OVCAR3 cells assessed as cell growth at 10 uM after 48 hrs by SRB assay relative to control; conditions: OVCAR-3, 48 h, read-out: Activity; in short: as §3
SF-295 [7] = test: Cytotoxicity against human SF295 cells assessed as cell growth at 10 uM after 48 hrs by SRB assay relative to control; conditions: SF-295, 48 h, read-out: Activity; in short: as §3
KM12 [8] = test: Cytotoxicity against human KM12 cells assessed as cell growth at 10 uM after 48 hrs by SRB assay relative to control; conditions: KM12, 48 h, read-out: Activity; in short: as §3
MOLT-4 = test: Cytotoxicity against human MOLT4 cells assessed as cell growth at 10 uM after 48 hrs by SRB assay relative to control; conditions: MOLT-4, 48 h, read-out: Activity; in short: as §3
HL-60(TB) [9] = test: Cytotoxicity against human HL-60(TB) cells assessed as cell growth at 10 uM after 48 hrs by SRB assay relative to control; conditions: HL-60, 48 h, read-out: Activity; in short: as §3
CCRF-CEM [10] = test: Cytotoxicity against human CCRF-CEM cells assessed as cell growth at 10 uM after 48 hrs by SRB assay relative to control; conditions: read-out: Activity; in short: as §3
K562 [11] = test: Cytotoxicity against human K562 cells assessed as cell growth at 10 uM after 48 hrs by SRB assay relative to control; conditions: K562, 48 h, read-out: Activity; in short: as §3
HOP-92 = test: Cytotoxicity against human HOP92 cells assessed as cell growth at 10 uM after 48 hrs by SRB assay relative to control; conditions: HOP-92, 48 h, read-out: Activity; in short: as §3
DU-145 = test: Cytotoxicity against human DU145 cells after 48 hrs by SRB assay; conditions: DU-145, 48 h; in short: as §1
PC-3 [12] = test: Cytotoxicity against human PC3 cells after 48 hrs by SRB assay; conditions: PC-3, 48 h; in short: as §1
786-0 = test: Cytotoxicity against human 786-0 cells after 48 hrs by SRB assay; conditions: 786-0, 48 h; in short: as §1
OVCAR-3 [13] = test: Cytotoxicity against human OVCAR3 cells after 48 hrs by SRB assay; conditions: OVCAR-3, 48 h; in short: as §1
UACC-62 = test: Cytotoxicity against human UACC62 cells after 48 hrs by SRB assay; conditions: UACC-62, 48 h; in short: as §2
MDA-MB-435 = test: Cytotoxicity against human MDA-MB-435 cells after 48 hrs by SRB assay; conditions: MDA-MB-435, 48 h; in short: as §1
LOX IMVI = test: Cytotoxicity against human LOXIMVI cells after 48 hrs by SRB assay; in short: as §1
U-251 = test: Cytotoxicity against human U251 cells after 48 hrs by SRB assay; conditions: U-251, 48 h; in short: as §2
SF-295 [14] = test: Cytotoxicity against human SF295 cells after 48 hrs by SRB assay; conditions: SF-295, 48 h; in short: as §1
HCT-15 = test: Cytotoxicity against human HCT15 cells after 48 hrs by SRB assay; conditions: HCT-15, 48 h; in short: as §1

COc1ccc(C2=NN(C(=O)/C=C3\SC(=O)NC3=O)C(c3ccccc3O)C2)cc1 (stereo not given)
GI50 (KM12 [1]): 4.76 µM | TGI (KM12 [1]): 15.3 µM | GI50 (HCT-116): 4.56 µM | TGI (HCT-116): 16.4 µM | GI50 (NCI-H460): 4.18 µM | TGI (NCI-H460): 18.7 µM | GI50 (HOP-62): 4.85 µM | TGI (HOP-62): 19.8 µM | GI50 (K562 [2]): 4.58 µM | TGI (K562 [2]): 100 µM | GI50 (HL-60(TB) [3]): 3.35 µM | TGI (HL-60(TB) [3]): 9.14 µM | GI50 (SR): 2850 nM | TGI (SR): 9.02 µM | GI50 (RPMI-8226): 2120 nM | TGI (RPMI-8226): 6.91 µM | GI50 (CCRF-CEM [4]): 2850 nM | TGI (CCRF-CEM [4]): 11.3 µM | growth at 10 µM (T47D): 38% | growth at 10 µM (MCF7): 30.3% | growth at 10 µM (RXF 393): 31.4% | growth at 10 µM (PC-3 [5]): 33.6% | growth at 10 µM (OVCAR-3 [6]): 36.4% | growth at 10 µM (SF-295 [7]): -13.4% | growth at 10 µM (KM12 [8]): 29.9% | growth at 10 µM (MOLT-4): 16.5% | growth at 10 µM (HL-60(TB) [9]): -27.3% | growth at 10 µM (CCRF-CEM [10]): 19.5% | growth at 10 µM (K562 [11]): 33.2% | growth at 10 µM (HOP-92): 37.8% | GI50 (DU-145): 4.64 µM | TGI (DU-145): 18.4 µM | GI50 (PC-3 [12]): 4.63 µM | TGI (PC-3 [12]): 44.4 µM | GI50 (786-0): 2960 nM | TGI (786-0): 13.5 µM | GI50 (OVCAR-3 [13]): 3.17 µM | TGI (OVCAR-3 [13]): 11 µM | GI50 (UACC-62): 2830 nM | TGI (UACC-62): 9.28 µM | GI50 (MDA-MB-435): 3.91 µM | TGI (MDA-MB-435): 31.7 µM | GI50 (LOX IMVI): 3.21 µM | TGI (LOX IMVI): 17.9 µM | GI50 (U-251): 4.29 µM | TGI (U-251): 16.6 µM | GI50 (SF-295 [14]): 2990 nM | TGI (SF-295 [14]): 10 µM | GI50 (HCT-15): 4.85 µM | TGI (HCT-15): 24.6 µM
